Assay results published in ChEMBL document CHEMBL2407075, “Sulphonamido-quinoxalines: search for anticancer agent” (Eur J Med Chem, 2013).

Experiments:
Format in all cases: functional
HL-60(TB) = assay: Growth inhibition of human HL-60(TB) cells assessed as cell growth at 10^-7 M after 48 hrs by sulforhodamine B assay; conditions: HL-60, 48 h, read-out: Activity
Method in brief: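 HL-60(TB) suspension cells were treated 48 h at 37 °C within the five-dose series (0.01–100 µM), fixed with 16% final TCA and SRB-stained, read at 515 nm. Percentage growth at each concentration = (Ti−Tz)/(C−Tz)×100, or (Ti−Tz)/Tz×100 when Ti<Tz, with time-zero (Tz) and untreated control (C) plates.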

RPMI-8226 = assay: Growth inhibition of human RPMI8226 cells assessed as cell growth at 10^-5 M after 48 hrs by sulforhodamine B assay; conditions: RPMI-8226, 48 h, read-out: Activity
SN12C = assay: Growth inhibition of human SN12C cells assessed as cell growth at 10^-4 M after 48 hrs by sulforhodamine B assay; conditions: read-out: Activity
UACC-62 [1] = assay: Growth inhibition of human UACC62 cells assessed as cell growth at 10^-5 M after 48 hrs by sulforhodamine B assay; conditions: UACC-62, 48 h, read-out: Activity
K562 = assay: Growth inhibition of human K562 cells assessed as cell growth at 10^-4 M after 48 hrs by sulforhodamine B assay; conditions: K562, 48 h, read-out: Activity
[2] = Growth inhibition of human EKVX cells after 48 hrs by sulforhodamine B assay; conditions: for CC50: read-out: LC50 (the source's name)
Method in brief: (§1)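 Adherent cells in RPMI 1640 with 5% FBS and 2 mM L-glutamine were plated at 5000–40,000 cells/well and grown 24 h. Five concentrations (0.01–100 µM, DMSO stock) were added for 48 h at 37 °C. Cells were fixed with cold TCA (10% final) and stained with SRB, read at 515 nm. GI50 came from log concentration–growth curves against time-zero and control plates.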

OVCAR-5 = assay: Growth inhibition of human OVCAR5 cells assessed as cell growth at 10^-5 M after 48 hrs by sulforhodamine B assay; conditions: OVCAR-5, 48 h, read-out: Activity
BT-549 = assay: Growth inhibition of human BT549 cells assessed as cell growth at 10^-8 M after 48 hrs by sulforhodamine B assay; conditions: BT-549, 48 h, read-out: Activity
Method in brief: (§2)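 Five-dose NCI-60 run (0.01, 0.1, 1, 10 and 100 µM, as 10-fold dilutions from a DMSO stock made at 400× the top final level). Cells were grown in RPMI 1640 with 5% FBS and 2 mM glutamine and plated for 24 h. They were then exposed for 48 h at 37 °C and 5% CO2. TCA fixation was followed by SRB staining with A515 read-out. Percent growth was taken relative to time-zero and control plates.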

NCI-H226 = assay: Growth inhibition of human NCI-H226 cells assessed as cell growth at 10^-8 M after 48 hrs by sulforhodamine B assay; conditions: NCI-H226, 48 h, read-out: Activity
RXF 393 = assay: Growth inhibition of human RXF393 cells assessed as cell growth at 10^-5 M after 48 hrs by sulforhodamine B assay; conditions: RXF 393, 48 h, read-out: Activity
[3] = Growth inhibition of human NCI-ADR-RES cells assessed as cell growth at 10^-8 M after 48 hrs by sulforhodamine B assay; conditions: read-out: Activity
IGROV-1 = assay: Growth inhibition of human IGROV1 cells assessed as cell growth at 10^-4 M after 48 hrs by sulforhodamine B assay; conditions: IGROV-1, 48 h, read-out: Activity
Method in brief: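 Five-dose screen at NCI. Cells in RPMI 1640 with 5% FBS and 2 mM L-glutamine, seeded at 5000–40,000 cells/well and grown 24 h at 37 °C, 5% CO2 before dosing, with time-zero plates TCA-fixed. Drug diluted from DMSO stock to 0.01, 0.1, 1, 10 and 100 µM final, 48 h. Cells fixed with cold TCA (10% final), stained with 0.4% SRB and read at 515 nm. Percent growth from Tz, control and test absorbances; GI50, TGI and LC50 from dose-response curves.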

A498 [4] = assay: Growth inhibition of human A498 cells assessed as cell growth at 10^-6 M after 48 hrs by sulforhodamine B assay; conditions: A498, 48 h, read-out: Activity; method in brief: as §2
[5] = Growth inhibition of human EKVX cells assessed as cell growth at 10^-4 M after 48 hrs by sulforhodamine B assay; conditions: read-out: Activity; method in brief: as §2
SR [6] = assay: Growth inhibition of human SR cells assessed as cell growth at 10^-7 M after 48 hrs by sulforhodamine B assay; conditions: read-out: Activity
SF-295 = assay: Growth inhibition of human SF295 cells assessed as cell growth at 10^-4 M after 48 hrs by sulforhodamine B assay; conditions: SF-295, 48 h, read-out: Activity
A498 [7] = assay: Growth inhibition of human A498 cells assessed as cell growth at 10^-5 M after 48 hrs by sulforhodamine B assay; conditions: A498, 48 h, read-out: Activity; method in brief: as §2
PC-3 = assay: Growth inhibition of human PC3 cells assessed as cell growth at 10^-6 M after 48 hrs by sulforhodamine B assay; conditions: PC-3, 48 h, read-out: Activity
KM12 = assay: Growth inhibition of human KM12 cells after 48 hrs by sulforhodamine B assay; conditions: KM12, 48 h; for CC50: read-out: LC50 (the source's name); method in brief: as §1
SR [8] = assay: Growth inhibition of human SR cells assessed as cell growth at 10^-6 M after 48 hrs by sulforhodamine B assay; conditions: read-out: Activity
CAKI-1 = assay: Growth inhibition of human CAKI-1 cells assessed as cell growth at 10^-7 M after 48 hrs by sulforhodamine B assay; conditions: CAKI-1, 48 h, read-out: Activity; method in brief: as §2
SW-620 = assay: Growth inhibition of human SW620 cells assessed as cell growth at 10^-5 M after 48 hrs by sulforhodamine B assay; conditions: SW-620, 48 h, read-out: Activity
UACC-62 [9] = assay: Growth inhibition of human UACC62 cells assessed as cell growth at 10^-4 M after 48 hrs by sulforhodamine B assay; conditions: UACC-62, 48 h, read-out: Activity
UO-31 = assay: Growth inhibition of human UO31 cells after 48 hrs by sulforhodamine B assay; conditions: UO-31, 48 h; for CC50: read-out: LC50 (the source's name)
Method in brief: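 NCI-60 screen. Cells grown in RPMI 1640 with 5% FBS and 2 mM L-glutamine, plated at 5000–40,000 cells/well and preincubated 24 h at 37 °C, 5% CO2. A time-zero plate is TCA-fixed at drug addition. DMSO stocks diluted in medium; five concentrations (0.01, 0.1, 1, 10, 100 µM). Exposure 48 h, then cold TCA fixation and 0.4% SRB staining, absorbance at 515 nm. GI50 is taken from the growth-percentage curve relative to time zero and control.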

OVCAR-4 = assay: Growth inhibition of human OVCAR4 cells assessed as cell growth at 10^-7 M after 48 hrs by sulforhodamine B assay; conditions: OVCAR-4, 48 h, read-out: Activity
MOLT-4 = assay: Growth inhibition of human MOLT4 cells assessed as cell growth at 10^-4 M after 48 hrs by sulforhodamine B assay; conditions: MOLT-4, 48 h, read-out: Activity

SMILES | growth at 0.1 µM (HL-60(TB)) | growth at 10 µM (RPMI-8226) | growth at 100 µM (SN12C) | growth at 10 µM (UACC-62 [1]) | growth at 100 µM (K562) | CC50 [2] | growth at 10 µM (OVCAR-5) | growth at 0.01 µM (BT-549) | growth at 0.01 µM (NCI-H226) | growth at 10 µM (RXF 393) | growth at 0.01 µM [3] | growth at 100 µM (IGROV-1) | growth at 1 µM (A498 [4]) | growth at 100 µM [5] | growth at 0.1 µM (SR [6]) | growth at 100 µM (SF-295) | growth at 10 µM (A498 [7]) | growth at 1 µM (PC-3) | TGI (KM12) | CC50 (KM12) | also measured
O=S(=O)(Nc1ccc(Cl)cc1)c1ccc2nc(-c3ccccc3)c(-c3ccccc3)nc2c1 | 99% | -45% | 78% | -22% | 58% | > 100 µM | 6% | 98% | 91% | -41% | 99% | 73% | 65% | 65% | 88% | 77% | -5% | 63% | > 100 µM | > 100 µM | growth at 1 µM (SR [8]): 81%; growth at 0.1 µM (CAKI-1): 88%; growth at 10 µM (SW-620): 14%; growth at 100 µM (UACC-62 [9]): 62%; TGI (UO-31): > 100 µM; CC50 (UO-31): > 100 µM; growth at 0.1 µM (OVCAR-4): 90%; growth at 100 µM (MOLT-4): 68%
O=S(=O)(Nc1ccccn1)c1ccc2nc(-c3ccccc3)c(-c3ccccc3)nc2c1 | 97% | -48% | 64% | -13% | 48% | > 100 µM | 8% | 99% | 100% | -44% | 101% | 63% | 66% | 50% | 89% | 40% | -8% | 60% | > 100 µM | > 100 µM | GI50 [2]: 2.69 µM; TGI [2]: > 100 µM; growth at 1 µM (SR [8]): 66%; growth at 0.1 µM (CAKI-1): 93%; growth at 10 µM (SW-620): 14%; growth at 100 µM (UACC-62 [9]): 64%; CC50 (UO-31): > 100 µM; growth at 0.1 µM (OVCAR-4): 102%; growth at 100 µM (MOLT-4): 48%
